# Assay outcomes (PubChem)
# Hits are enriched below; roughly 5.1% of the tested compounds scored in any of these assays.
# STAT1 act = activators of IFN-gamma induced STAT1 signaling; NIH 3T3 STAT1-luciferase reporter, luminescence; 100% = IFN-gamma alone, no compound; activation (% of control), % at 5.5 µM; AID 932; actives 2.6% (n = 200,000);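 active = activation above the screen-wide mean activation plus 3 SD, cut at about 130% in these data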;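 note: raw ratio to IFN-gamma control signal so 100% means no change and 0% no light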
# APP 5'UTR act = APP 5'UTR luciferase reporter activation; SH-SY5Y APP 5'UTR luciferase reporter, luminescence; zero percent = DMSO vehicle wells; activation, % at 2 µM; actives 1% (n = 190,000); AID 1276;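 active = activation above a set limit, based on mean plus 3 SD of controls, cut at about 140% in these data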
# STAT1 blocker = inhibitors of IFN-gamma induced STAT1 signaling. NIH 3T3 STAT1-luciferase reporter, luminescence. inhibition, % at 5.5 µM. actives 0.35% (n = 200,000);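 active = inhibition above a set limit, the mean inhibition across all tested compounds plus 3 SD, cut at about 34% in these data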;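 note: 0% = IFN-gamma with DMSO and 100% = IFN-gamma with 300 µM nifuroxazide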
# STAT3 inh = STAT3 signaling inhibition | U3A cells, IL-6 STAT3-luciferase reporter, luminescence; host cell line lacks STAT1 | inhibition, % at 5.5 µM | actives 0.89% (n = 190,000) | AID 862;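 active = inhibition above the mean inhibition across all screened compounds plus 3 SD, cut at about 44% in these data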;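 note: 0% = DMSO only wells and 100% = 100 µM nifuroxazide control wells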
# STAT3 activator = activators of IL-6 induced STAT3 signaling | U3A cells, IL-6 STAT3-luciferase reporter, luminescence; 100% = signal with IL-6 EC80 alone | activation (% of control), % at 5.6 µM | actives 0.91% (n = 190,000);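 active = activation above the screen-wide mean of compound activation plus 3 SD, cut at about 130% in these data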;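 note: 0% = background luminescence of wells with medium and substrate only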
#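 Material: STAT1-lacking human U3A cells, STAT3 luciferase reporter | Benchmarks: IL-6-only wells as 100% reference | Probe or stimulus: IL-6 (33 ng/mL) | Timing: Compound 1 h, then IL-6 6 h at 37 °C | Detection: Luminescence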
# NF-kB expr up = raises NF-kB expression in human neuronal cells | fold change at 12.5 µM | actives 1.6% (n = 190,000) | NF-kB reporter expression; hits give high values | AID 1239; in the data active = fold change above about 3.3
# Starred values were filed as active, the others as inactive; / = no result given.
SMILES,STAT1 act,APP 5'UTR act,STAT1 blocker,STAT3 inh,STAT3 activator,NF-kB expr up
c1ccc(Cc2nnc(-c3ccccc3)o2)cc1,130*,50,-33,-11,112,2
Cc1[nH]c2ccccc2c1N=Nc1ccccc1C(=O)O,93,5,8,-42,135*,0.92
O=C1c2cccc3c(N4CCCCC4)ccc(c23)C(=O)N1c1cccc(O)c1,130*,25,-32,2,100,2
CC(=O)NCCOc1nc(N2CCCCC2)nc(N2CCCCC2)n1,92,-9,7,8,97,0.98
O=C(CN1C(=O)CCC1=O)Nc1nc(-c2ccc3ccccc3c2)cs1,138*,-5,-43,13,91,1.9
O=C(NCCc1ccccc1)Nc1ccc2c(c1)OCO2,140*,115,-48,-10,112,4.3*
CSCCC(NS(=O)(=O)c1ccccc1F)C(=O)NC(C)c1ccccc1 (stereo not drawn),98,23,1,0,101,0.87
COc1ccccc1C(=O)NNC(=O)c1cccc(Cl)c1,127,142*,-31,23,84,3.6*
O=C(Nc1ccc2c(c1)oc1ccccc12)N1CCOCC1,140*,74,-44,-6,108,3.8*
Cc1ccc(NC(=O)c2c3c(nc4ccccc24)CCC3)cc1S(=O)(=O)N(C)C,92,19,7,9,94,0.71
CS(=O)(=O)c1ccc(C(=O)OCc2nnc(-c3ccc(Cl)cc3)o2)cc1[N+](=O)[O-],87,-19,14,11,93,8.4*
COc1ccc(-n2nc(C(=O)NCC(=O)NCC3COc4ccccc4O3)c3ccccc3c2=O)cc1 (stereo not drawn),98,-2,0,10,93,0.52
O=C(c1ccccc1)N1CCSc2sccc2C1=O,64,-28,37*,50*,61,1.3
CCCC(=O)N1CCc2cc(-c3nc(N)sc3C)ccc21,137*,42,-40,20,86,2
CCCCOC(=O)Nc1nnc(C(C)C)s1,130*,47,-33,-1,103,2.5
CCOC(=O)c1c(C)[nH]c(C)c1C(=O)COC(=O)c1ccc(Cl)c(S(N)(=O)=O)c1,99,14,1,-4,103,0.82
O=C(COc1ccc(Cl)cc1Cl)Nc1ccccn1,20,-1,89*,111*,8,0.97
CCN(CC)S(=O)(=O)c1cccc(-c2nc3n(n2)Cc2ccccc2-3)c1,127,-10,-30,16,89,1.4
O=C(N/N=C\c1ccccc1)c1ccccc1-n1cccc1,100,-1,-1,-15,114,1
COc1ccc(C(=O)Oc2ccc(F)cc2C(=O)/C=C/c2ccc(OC)c(OC)c2)cc1,101,-11,-1,0,99,0.91
O=C1/C(=C/c2ccccc2)CCCc2ccccc21,112,71,-13,6,98,2.9
CCc1ccc(NC(=O)c2cc(-c3ccc(F)cc3)on2)cc1,110,28,-13,21,88,1.2
Cc1ccc(-c2noc(CSc3nc(N)cc(N)n3)n2)cc1,128,104,-31,3,100,3.4*
Cc1ccc(C(=O)CC(=O)COc2ccc(Cl)cc2C)cc1,105,-1,-6,-3,102,0.85
c1ccc2c(c1)[nH]c1c(N3CCSCC3)ncnc12,66,20,38*,-7,113,0.33
SMILES,STAT1 act,APP 5'UTR act,STAT1 blocker,STAT3 inh,STAT3 activator,NF-kB expr up
Cc1ccc2c(c1)NC(=O)CC(c1ccccc1)=N2,126,12,-29,7,97,2
CCn1c(O)c(C=Nc2ccccc2)sc1=O,130*,20,-34,6,100,1.6
Cc1nn(C)cc1/C=N/NC(=S)Nc1ccccc1,118,59,-20,8,97,3.4*
O=C(O)c1ccc(-c2nc(-c3ccc(Cl)cc3Cl)cs2)cc1,137*,122,-42,-20,132,2.1
O=C(COC(=O)c1cccnc1Cl)Nc1nc(-c2ccccc2)cs1,110,17,-11,30,77,1.4
COc1cc(OC)cc(C(=O)NNC(=S)Nc2ccc(S(N)(=O)=O)cc2)c1,99,-19,0,20,88,1.1
O=C(C1CCCC1)N1CCN=C1SCc1cccc([N+](=O)[O-])c1,100,22,-2,2,106,1.1
C/C(=N\Nc1nc2ccccc2s1)c1ccc(Br)s1,95,17,3,-22,126,1.3
